b-catenin transl: beta-catenin nuclear translocation modulation. actives 0.3% (n = 190,000). nuclear translocation activity, % at 5 µM. HeLa beta-catenin nuclear translocation, immunofluorescence imaging;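 active = nuclear translocation activity above 50% at 5 µM, with a well cell count of 50 or more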;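 also: per-cell ratio of nuclear to cytoplasmic median beta-catenin stain intensity; plate controls were DMSO negative control for no effect and GSK-3 inhibitor IX positive control for full effect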
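Test system: human HeLa cells, native beta-catenin. Compound dosing: 5 µM primary single dose, 0.1% DMSO, 0.02–20 µM confirmation series. Incubation: compound exposure 24 h at 37°C. Detection: beta-catenin immunostaining with DAPI counterstain, 20x imaging, 6 fields/well. Read-out basis: Nuclear/cytoplasmic beta-catenin signal ratio, % activation.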
IEC-6 cytotox: counter-screen for KLF5 inhibitors: cytotoxicity in IEC-6 cells; IEC-6 cytotoxicity, luminescence viability; inhibition, % at 5 µM; actives 0.78% (n = 290,000); AID 1825; in the data active = inhibition above about 22%;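 also: 0% = plate median of test compound wells and 100% = cytotoxic reference compound wells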
MT stabilize HCS: microtubule stabilization, imaging screen; HeLa tubulin immunostaining HCS, 24 h; share of cells brighter than vehicle mean+2SD; % tubulin-high responders, % at 10 µM; actives 0.83% (n = 200,000);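 active = plate Z-score above 3 for both tubulin-high and condensed-nucleus cell shares, with cell loss under 80%, at 10 µM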;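 also: anti alpha tubulin signal scored within the nucleus-defined area of each cell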
BaF3 tox: parental Ba/F3 viability inhibition as JAK2V617F counter-screen; CellTiter-Glo ATP luminescence; inhibition, % at 5.6 µM; actives 1.1% (n = 220,000); AID 1486;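 active = inhibition above a per-campaign cutoff, the mean inhibition of all tested compounds plus 3 SD, cut at about 27% in these data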;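 also: 0% = DMSO wells and 100% = JAK Inhibitor I control wells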
APP transl inh: APP translation inhibition | actives 0.82% (n = 190,000) | SH-SY5Y APP 5'UTR-luciferase reporter, luminescence | inhibition, % at 2 µM;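 active = inhibition above a set limit, derived from the sample mean plus 3 SD, cut at about 45% in these data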
Ba/F3 V617F tox: reduce viability of Ba/F3 cells dependent on JAK2V617F; Ba/F3 EpoR-JAK2V617F viability, ATP luminescence; inhibition, % at 5.6 µM; actives 1.1% (n = 220,000);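 active = inhibition above the campaign mean plus 3 SD over all tested compounds, cut at about 24% in these data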;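 also: cytokine-independent growth of Ba/F3 cells driven by EpoR plus mutant JAK2; 0% = DMSO-treated cells and 100% = JAK inhibitor I control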
The depositor's hits bear a star; · = not tested or not shown. The list is not random: actives were taken first. Their share in the collection is about 2.2%.

SMILES	b-catenin transl	IEC-6 cytotox	MT stabilize HCS	BaF3 tox	APP transl inh	Ba/F3 V617F tox
CCC1CCCCN1CC(=O)c1c(C)[nH]c2cc(C)ccc12 (centres undefined)	·	-2.3	·	·	·	·
CCCCOc1ccc(N2C(N)=NC(N)=NC23CCCCC3)cc1	·	6.1	·	·	·	·
C=CCOc1ccccc1CNc1cccc(F)c1	-2.0	-0.9	1.8	4.0	56.9*	0.0
COc1ccccc1N=C(C)C1=C(O)CC(c2ccccc2)CC1=O (centres undefined)	52.0*	-6.7	7.2	9.9	91.6*	6.7
CCn1c2ccccc2c2cc(NC(=O)CSc3nnc(-c4ccccc4)o3)ccc21	-4.8	8.6	16.3*	1.1	57.6*	-2.5
CCCCCCCN(C(=O)CCl)c1cccc(C)c1	-1.4	6.4	4.9	10.1	-5.1	6.6
CCc1ccc(NC(=S)Nc2cccc3cnccc23)cc1	1.2	2.9	2.4	6.5	-11.1	0.1
CCOC(=O)c1oc2ccccc2c1NC(=O)c1cccc(OC)c1OC	-1.2	-2.4	33.7*	4.5	-1.5	-4.2
COCCNc1c2c(nc3c(-c4ccccc4)c(C)nn13)CCCC2	·	-2.2	3.4	7.7	10.8	1.4
O=C(c1ccc(Cl)cc1)C(Cn1cncn1)C(Sc1ccccc1)c1ccccc1 (centres undefined)	0.2	-2.2	3.0	1.9	50.8*	-4.6
COCC(CN1CCN(C2=NS(=O)(=O)c3ccccc32)CC1)OC(=O)c1ccccc1 (centres undefined)	·	-6.1	·	·	·	·
CCOCCn1c(N2CCN(c3ccccc3)CC2)nc2c1c(=O)[nH]c(=O)n2C	-1.2	-2.5	3.4	53.6*	-16.2	17.5
COc1cccc(NC(=O)CSc2nc3ccccc3cc2Cc2ccccc2)c1	-0.4	-6.2	1.6	-0.1	-5.3	-3.4
COC(=O)C1CN(C(=O)COc2ccc(C)cc2)c2ccccc2O1 (centres undefined)	·	-1.1	·	·	·	·
Clc1ccc(CSc2ncnc3nc[nH]c23)cc1	1.7	-3.3	4.8	6.8	-6.8	4.9
COc1cc(CSc2nnnn2-c2ccc(C)cc2)cc(OC)c1OC	0.5	2.8	5.6	53.0*	-7.4	34.9*
Cn1ccnc1/C(=N\NC(=O)c1ccccc1)c1cccc([N+](=O)[O-])c1	-2.5	1.6	4.0	-1.0	-11.1	-3.7
O=C(CN1CCC(C(=O)c2ccc(F)cc2)CC1)Nc1ccccc1Cl	·	-2.4	·	·	·	·
NC(=O)c1ccc(NC(=O)CN2CCN(c3ccccc3)CC2)cc1	·	-0.5	·	·	·	·
CN(C)/C=N/C1=C(C#N)C(c2cccs2)c2ccc3ccccc3c2O1 (centres undefined)	-5.5	4.7	16.5*	12.5	92.3*	3.2
COc1ccc(CN(C(=O)c2ccco2)c2ccc(C)c(C)c2)cc1	19.1	18.1	16.1*	6.5	-12.7	0.5
C(C#CCCCCCCCCC[n+]1ccccc1)#CCCCCCCCCC[n+]1ccccc1	·	51.0*	·	·	·	·
N#Cc1c(NC(=O)c2ccccc2)sc2c1CCCCC2	0.6	2.5	3.9	2.4	-198.2	-3.1
CC(=O)Nc1ccc(S(=O)(=O)Oc2ccc3c(c2)C(C)=CC(C)(C)N3)cc1	7.0	32.7*	2.8	73.4*	26.7	79.9*
CN(C)c1ccc(/C=C2\CCC/C(=C\c3ccccc3)C2=O)cc1	4.3	2.7	9.3*	5.2	-0.9	-0.7
SMILES	b-catenin transl	IEC-6 cytotox	MT stabilize HCS	BaF3 tox	APP transl inh	Ba/F3 V617F tox
COc1ccc(-c2c(NC(=O)c3ccco3)oc3c(C)cccc3c2=O)cc1	·	-7.6	·	·	·	·
Cc1cc(NC(=O)CSc2nnc(C3CC3)n2N)c([N+](=O)[O-])cc1C	-3.5	0.9	1.3	80.6*	0.4	1.5
CCOc1ccc(CN(C(=O)c2oc3cc(C)ccc3c2C)C2CCS(=O)(=O)C2)cc1 (centres undefined)	·	-5.4	40.5*	2.7	1.1	-3.3
Cc1ccc(Sc2c(CO)c(-c3ccccc3)nn2C)cc1	1.2	85.7*	5.7	82.4*	95.0*	79.8*
C=CCOc1ccc(C2NC(=S)NC(C)=C2C(=O)c2ccccc2)cc1OC (centres undefined)	-1.5	2.7	4.4	-3.0	9.9	-2.9
CCc1ccc(NC(=O)CCNS(=O)(=O)c2cccc3nsnc23)cc1	1.9	1.8	1.0	61.5*	-5.4	5.1
CN(C)CC(CCC(CN(C)C)C(=O)c1ccccc1)C(=O)c1ccccc1 (centres undefined)	0.1	99.9*	·	104.3*	·	99.0*
COc1cccc2c1nc(C)c1cc(C)oc12	-0.4	6.1	2.9	7.4	-3.5	4.4
O=C(Nc1nncs1)c1cc(S(=O)(=O)N2CCOCC2)ccc1Cl	·	-3.7	·	·	·	·
CC(=O)N(c1ccccc1C)C1CCCC1	-5.7	1.0	3.1	4.3	-9.7	2.0
